Compound activity (PubChem)
In the library only some 3.7% were active in any assay of this set; here they are far more common.
MC4R barr agon: human MC4R agonism via beta-arrestin; P32245; U2OS MC4R beta-arrestin complementation, luminescence; percent of melanotan II response, DMSO zero; activation, % at 8.9 µM; actives 0.98% (n = 360,000);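 active = activation above a per-plate cutoff, the mean activation of sample wells on that plate plus 3 SD, cut at about 8% in these data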
Target sequence (P32245 whole entry, looked up): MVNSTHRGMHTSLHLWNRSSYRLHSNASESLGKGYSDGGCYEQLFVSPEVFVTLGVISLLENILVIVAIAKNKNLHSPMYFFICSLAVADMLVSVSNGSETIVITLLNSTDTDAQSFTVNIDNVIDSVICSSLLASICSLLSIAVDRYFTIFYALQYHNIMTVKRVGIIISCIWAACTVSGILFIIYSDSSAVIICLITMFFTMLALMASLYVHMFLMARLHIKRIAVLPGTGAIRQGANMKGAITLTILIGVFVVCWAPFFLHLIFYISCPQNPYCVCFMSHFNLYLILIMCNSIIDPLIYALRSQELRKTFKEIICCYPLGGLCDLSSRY
EBI2 block: blocks human EBI2 receptor beta-arrestin signaling | P32249 | EBI2 beta-arrestin recruitment, luminescence, 7a,25-OHC stimulated | inhibition, % at 5 µM | actives 0.81% (n = 360,000) | AID 651636; in the data active = inhibition above about 38%;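 note: enzyme fragment complementation signal reports receptor beta-arrestin coupling in cells; 0% = agonist plus DMSO wells and 100% = wells without agonist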
Myeloid diff 2: myeloid differentiation induction. AID 624256. ER-HoxA9 myeloid progenitors, lysozyme-GFP differentiation, flow cytometry. actives 1% (n = 360,000). calls only at 10 µM;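 active = normalized GFP-positive differentiation at or above the plate's own cutoff, the solvent-only control mean plus 3 SD; inconclusive = no clear call, values can overlap the other calls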;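 note: cells exposed to compound for four days before flow analysis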
Granule exo inh: blocks lytic granule exocytosis | TALL-104 LAMP-1 surface exposure, flow cytometry; cells stimulated with thapsigargin and PMA | inhibition, % at 10 µM | actives 0.66% (n = 360,000) | AID 651702;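 active = inhibition above about 55%, limit read from the data; inconclusive = no clear call, values can overlap the other calls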
MC4R antagonist: antagonists of human melanocortin 4 receptor (MC4R). actives 0.48% (n = 360,000). inhibition, % at 6.5 µM. MC4R-expressing cells, MTII-stimulated cAMP, LANCE TR-FRET;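 active = inhibition above its plate's cutoff, the mean of tested wells on that plate plus 3 SD, cut at about 29% in these data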;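 note: 0% = Melanotan II alone and 100% = Melanotan II plus saturating MCL0020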
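material = U2OS cells stably expressing human melanocortin 4 receptor (MC4R) | also added = Melanotan II challenge | dosing = single nominal compound dose of 6.5 µM | detection = TR-FRET with Eu-cAMP and labeled anti-cAMP, 671 nm | replication = singlicate | timing = compound 30 min, challenge 1 h, detection 1 h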
cAMP nonselect: counter-screen for MC4R antagonists: nonselective cAMP signaling inhibitors. shares compounds with MC4R antagonist. parental U2OS, forskolin cAMP, LANCE TR-FRET. inhibition, % at 6.5 µM. actives 26% (n = 1,600). AID 602193;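 active = mean inhibition over triplicates above the low-control well mean plus 3 SD, set per campaign, cut at about 13% in these data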;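 note: signal is single emission at 671 nm which falls as cellular cAMP rises; 0% = forskolin-stimulated wells and 100% = buffer without forskolin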
MC4R antag conf: human MC4R cAMP antagonism confirmation | shares compounds with MC4R antagonist | inhibition, % at 6.5 µM | MC4R-expressing cells, MTII-stimulated cAMP, TR-FRET | actives 27% (n = 1,600); in the data active = inhibition above about 29%;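 note: 0% = agonist stimulated wells alone and 100% = agonist stimulated wells plus saturating reference antagonist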
* marks the source's active call; other numbers are inactive results; i = inactive; ? = inconclusive; . = not tested or not shown.

SMILES	MC4R barr agon	EBI2 block	Myeloid diff 2	Granule exo inh	MC4R antagonist	cAMP nonselect	MC4R antag conf
Cn1cc([C@@H]2C[C@H]3CN(Cc4cccc(Cl)c4)C(=O)[C@]34CCCN24)c2ccccc21	1	-1	i	0	6	.	.
Cc1ccc(OCCCC(=O)NC(C)c2ccccc2)cc1 (centres undefined)	-2	15	i	4	4	.	.
COc1ccc(/C=N/Nc2nc(Nc3ccccc3)nc(N3CCCC3)n2)cc1[N+](=O)[O-]	3	4	i	8	32*	2	1
CCN(CC)C(=O)c1csc(COCCO)n1	-1	-8	i	0	4	.	.
O=C(CNC(=O)/C(=C\c1ccc(Br)cc1)NC(=O)c1ccccc1)OCc1ccccc1	-3	-5	i	3	40*	19*	48*
CCN(CC)c1ccc(NC(=O)COc2ccc(N(C)S(=O)(=O)c3cccs3)cc2)cc1	-1	4	i	3	5	.	.
C=CCn1nnnc1-c1cccc(Cl)c1	0	6	i	-2	34*	5	4
Cc1ccc(C)c(C(=O)CCC(=O)N2CCN(c3cccc(C(F)(F)F)c3)CC2)c1	4	-4	i	-16	15	.	.
O=C(NCc1ccncc1)c1cc(C(=O)C2CCCCC2)c[nH]1	-1	0	i	1	30*	4	-7
COc1ccc2c(c1)CCC1C2CCC2(C)C(O)C(=O)CC12 (centres undefined)	-1	12	i	-20	1	.	.
O=C(COC(=O)CNC(=O)c1ccccc1)NCc1ccc2c(c1)OCO2	-5	0	i	2	20	.	.
CCCC(=O)NC(NC(=S)Nc1ccc(N=Nc2ccccc2)cc1)C(Cl)(Cl)Cl (centres undefined)	-3	11	i	5	29*	-1	16
CCn1c(SCC(=O)Nc2ccc(OC)cc2)nnc1-c1ccco1	-1	-11	i	-4	5	.	.
Cc1ccc(C2C(C(=O)c3cc4ccccc4o3)=C(O)C(=O)N2c2cc(C)on2)cc1 (centres undefined)	-1	4	i	5	32*	9	5
CC1CC(C)CN(C(=O)Nc2ccc(Br)cc2)C1 (centres undefined)	2	1	i	3	30*	-3	-8
CCn1cc(C2CC(=O)NC2=O)c2ccccc21 (centres undefined)	1	-12	i	0	0	.	.
O=C(CNC(=O)c1ccc(Cl)cc1Cl)OCn1nnc2ccccc2c1=O	-2	7	i	4	32*	17*	21
O=C1NC[C@H](c2ccccc2)OC(=O)[C@@H](Cc2ccc(F)cc2)C/C=C\C[C@H]1CC(=O)N(CCO)Cc1ccccc1	-1	-9	?	-7	45*	2	22
CC(C)(C)NC(=O)C1C(c2ccc(C(F)(F)F)cc2)=Nc2ccccc2N1C(=O)c1cccc(C(F)(F)F)c1 (centres undefined)	.	-1	i	1	.	.	.
Cc1cc(C(=O)Nc2cc(S(C)(=O)=O)ccc2Cl)c(C)o1	-1	-1	i	5	0	.	.
CCCc1cc(CN(C)C(=O)c2ccc(OC3CCN(C(C)=O)CC3)c(OC)c2)[nH]n1	0	-8	i	11	16	.	.
O=C(Cc1ccccc1)Nc1cccc(N2C(=O)C=CC2=O)c1	-2	-2	i	33	54*	18*	34*
O=C1c2cccc([N+](=O)[O-])c2C(=O)N1c1ccccc1	-4	3	i	2	30*	9	21
O=C(NC(Cc1c[nH]c2ccccc12)C(=O)N/N=C/c1ccc(Cl)cc1)c1cccs1 (centres undefined)	0	12	i	-1	30*	2	7
CCOC(=O)c1ccccc1NC(=O)COC(=O)c1ccc(OCC(=O)N2CCOCC2)c(OCC)c1	9.1*	-5	i	2	30*	0	4
SMILES	MC4R barr agon	EBI2 block	Myeloid diff 2	Granule exo inh	MC4R antagonist	cAMP nonselect	MC4R antag conf
COC(=O)/C(=C\Nc1ccc(Cl)cc1Cl)NC(=O)c1ccc(OC)cc1	-3	13	.	2	-20	.	.
CCCCN(C)C(=S)Nc1ccc2nc3n(c(=O)c2c1)CCCCC3	-1	-9	i	0	3	.	.
O=C(Cn1nc(C(=O)O)c2ccccc2c1=O)Nc1ccc(Br)cc1	2	11	i	-1	4	.	.
CC(=O)Nc1ccc(-c2ccnc3c2CC(C)(C(=O)NCCc2ccccc2)O3)cc1 (centres undefined)	0	-14	i	3	11	.	.
COC(=O)CSc1nnc(-c2ccc(S(=O)(=O)N3CCCC3)cc2)o1	0	-5	i	16	34*	14*	24
CC(C)(C)c1ccc(C(=O)OC/C(O)=C(\C#N)c2nc3ccccc3s2)cc1	1	-12	i	1	29*	2	6
COc1ccc(NC(=O)NNC(=O)COc2ccc([N+](=O)[O-])c(C)c2)cc1OC	-1	-4	i	5	-2	.	.
O=S(=O)(NC1=NCCC1)c1ccc(F)cc1F	-3	5	i	-3	29*	5	13
Cc1[nH]n(-c2ccc([N+](=O)[O-])cc2)c(=O)c1C=NCCc1c(C)[nH]c2ccccc12	-1	16	i	14	0	.	.
COc1cc(C(=O)N/C(=C\c2cn(C)c3ccccc23)C(=O)NCCCn2ccnc2)cc(OC)c1OC	-2	-10	i	0	-4	.	.
COCCN(C(=O)c1csnn1)C(C(=O)NC1CCCC1)c1ccccc1F (centres undefined)	0	-1	i	-3	29*	-2	-9
C[C@@H]1CN([C@@H](C)CO)C(=O)CCCn2nncc2CO[C@H]1CN(C)Cc1cccnc1	1	-5	i	6	29*	-4	-19
CCCCNC(=O)C1(C)CCCCN1C(=O)c1ccno1 (centres undefined)	1	-5	i	3	-2	.	.
Cn1c(=O)c(C(=O)c2ccccc2)nc2ccccc21	-1	-9	i	-2	6	.	.
Cc1ccoc1C(=O)N1CCCC(CCC(=O)N2CCN(c3ccccn3)CC2)C1 (centres undefined)	0	4	i	-1	31*	3	7
CCN(C(=O)COC(=O)CSc1ccc(C(N)=O)cc1[N+](=O)[O-])C1CCCCC1	-1	11	i	-3	33*	7	30*
